Assay results reported in ChEMBL document CHEMBL5247575 (J Med Chem, 2018).

What was measured:
[1] = test system: Bacteria; experiment: Inhibition of bacteria ADC-7 assessed as second order rate constant K2/K using nitrocefin as substrate
[2] = test system: Pseudomonas aeruginosa; experiment: Synergistic antibacterial activity against Pseudomonas aeruginosa 795 assessed as meropenem MIC at 4 ug/ml by broth microdilution method; format: functional; settings: dose 4 µg/ml
[3] = test system: Bacteria; experiment: Inhibition of bacteria KPC-2 assessed as half life using nitrocefin as substrate
[4] = test system: Acinetobacter baumannii; experiment: Synergistic antibacterial activity against ADC deleted Acinetobacter baumannii transfected with pWH1266 OXA-23 assessed as meropenem MIC at 4 ug/ml by broth microdilution method; format: functional; settings: dose 4 µg/ml
[5] = test system: Klebsiella pneumoniae; experiment: Synergistic antibacterial activity against Klebsiella pneumoniae jefferson 1773 producing OXA-181 assessed as cefepime MIC at 4 ug/ml by broth microdilution method; format: functional; settings: dose 4 µg/ml
[6] = test system: Klebsiella pneumoniae; experiment: Synergistic antibacterial activity against Klebsiella pneumoniae 440/1360 producing KPC-2 assessed as cefepime MIC at 4 ug/ml by broth microdilution method; format: functional; settings: dose 4 µg/ml
Outline: (§1)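 Broth microdilution per CLSI guidelines, using custom frozen panels. […] Each partner drug was also tested alone. MICs were run in triplicate and the modal value is reported.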

[7] = test system: Klebsiella pneumoniae; experiment: Synergistic antibacterial activity against Klebsiella pneumoniae jefferson 1775 producing OXA-48 assessed as meropenem MIC at 4 ug/ml by broth microdilution method; format: functional; settings: dose 4 µg/ml
[8] = test system: Pseudomonas aeruginosa; experiment: Synergistic antibacterial activity against Pseudomonas aeruginosa 715 assessed as cefepime MIC at 4 ug/ml by broth microdilution method; format: functional; settings: dose 4 µg/ml
[9] = test system: Klebsiella pneumoniae; experiment: Synergistic antibacterial activity against Klebsiella pneumoniae 1315/2198 producing KPC-3 assessed as meropenem MIC at 4 ug/ml by broth microdilution method; format: functional; settings: dose 4 µg/ml; outline: as §1
[10] = test system: Klebsiella pneumoniae; experiment: Antibacterial activity against Klebsiella pneumoniae jefferson 1775 producing OXA-48 by broth microdilution method; format: functional
[11] = test system: Klebsiella pneumoniae; experiment: Synergistic antibacterial activity against Klebsiella pneumoniae 440/1360 producing KPC-2 assessed as meropenem MIC at 4 ug/ml by broth microdilution method; format: functional; settings: dose 4 µg/ml; outline: as §1
[12] = test system: Klebsiella pneumoniae; experiment: Synergistic antibacterial activity against Klebsiella pneumoniae 972/1910 producing KPC-3 assessed as meropenem MIC at 4 ug/ml by broth microdilution method; format: functional; settings: dose 4 µg/ml
[13] = test system: Klebsiella pneumoniae; experiment: Synergistic antibacterial activity against Klebsiella pneumoniae 761/1723 producing KPC-3 assessed as meropenem MIC at 4 ug/ml by broth microdilution method; format: functional; settings: dose 4 µg/ml
[14] = test system: Acinetobacter baumannii; experiment: Synergistic antibacterial activity against Acinetobacter baumannii PR359 producing OXA-23 assessed as cefepime MIC at 4 ug/ml by broth microdilution method; format: functional; settings: dose 4 µg/ml
[15] = test system: Klebsiella pneumoniae; experiment: Synergistic antibacterial activity against Klebsiella pneumoniae 1398/2291 producing KPC-3 assessed as meropenem MIC at 4 ug/ml by broth microdilution method; format: functional; settings: dose 4 µg/ml; outline: as §1
[16] = test system: Klebsiella pneumoniae; experiment: Synergistic antibacterial activity against Klebsiella pneumoniae 901/1860 producing KPC-3 assessed as meropenem MIC at 4 ug/ml by broth microdilution method; format: functional; settings: dose 4 µg/ml
[17] = test system: Escherichia coli; experiment: Synergistic antibacterial activity against Escherichia coli DH10B transfected with pBR322-catI-KPC-2 assessed as cefepime MIC at 4 ug/ml by broth microdilution method; format: functional; settings: dose 4 µg/ml; outline: as §1
[18] = test system: Escherichia coli; experiment: Antibacterial activity against Escherichia coli DH10B transfected with pBC SK (-) PDC-3 by broth microdilution method; format: functional
[19] = test system: Acinetobacter baumannii; experiment: Synergistic antibacterial activity against ADC deleted Acinetobacter baumannii assessed as cefepime MIC at 4 ug/ml by broth microdilution method; format: functional; settings: dose 4 µg/ml
[20] = test system: Klebsiella pneumoniae; experiment: Synergistic antibacterial activity against Klebsiella pneumoniae jefferson 1773 producing OXA-181 assessed as meropenem MIC at 4 ug/ml by broth microdilution method; format: functional; settings: dose 4 µg/ml
[21] = test system: Klebsiella pneumoniae; experiment: Synergistic antibacterial activity against Klebsiella pneumoniae 1084/1957 producing KPC-3 assessed as cefepime MIC at 4 ug/ml by broth microdilution method; format: functional; settings: dose 4 µg/ml; outline: as §1
[22] = test system: Klebsiella pneumoniae; experiment: Synergistic antibacterial activity against Klebsiella pneumoniae 1084/1957 producing KPC-3 assessed as cefepime MIC at 8 ug/ml by broth microdilution method; format: functional; settings: dose 8 µg/ml; outline: as §1
[23] = test system: Pseudomonas aeruginosa; experiment: Synergistic antibacterial activity against Pseudomonas aeruginosa 795 assessed as cefepime MIC at 8 ug/ml by broth microdilution method; format: functional; settings: dose 8 µg/ml
[24] = test system: Klebsiella pneumoniae; experiment: Synergistic antibacterial activity against Klebsiella pneumoniae 901/1860 producing KPC-3 assessed as cefepime MIC at 8 ug/ml by broth microdilution method; format: functional; settings: dose 8 µg/ml
[25] = test system: Escherichia coli; experiment: Synergistic antibacterial activity against Escherichia coli DH10B transfected with pBC SK (-) KPC-2 assessed as cefepime MIC at 8 ug/ml by broth microdilution method; format: functional; settings: dose 8 µg/ml
[26] = test system: Escherichia coli; experiment: Synergistic antibacterial activity against Escherichia coli DH10B transfected with pBC SK (-) OXA-48 assessed as meropenem MIC at 8 ug/ml by broth microdilution method; format: functional; settings: dose 8 µg/ml; outline: as §1
[27] = test system: Pseudomonas aeruginosa; experiment: Synergistic antibacterial activity against Pseudomonas aeruginosa 776 assessed as meropenem MIC at 8 ug/ml by broth microdilution method; format: functional; settings: dose 8 µg/ml
[28] = test system: Pseudomonas aeruginosa; experiment: Synergistic antibacterial activity against Pseudomonas aeruginosa 839 assessed as meropenem MIC at 8 ug/ml by broth microdilution method; format: functional; settings: dose 8 µg/ml
[29] = test system: Acinetobacter baumannii; experiment: Synergistic antibacterial activity against ADC deleted Acinetobacter baumannii transfected with pWH1266 OXA-23 assessed as cefepime MIC at 8 ug/ml by broth microdilution method; format: functional; settings: dose 8 µg/ml
[30] = test system: Klebsiella pneumoniae; experiment: Synergistic antibacterial activity against Klebsiella pneumoniae 1315/2198 producing KPC-3 assessed as meropenem MIC at 8 ug/ml by broth microdilution method; format: functional; settings: dose 8 µg/ml; outline: as §1
[31] = test system: Pseudomonas aeruginosa; experiment: Synergistic antibacterial activity against Pseudomonas aeruginosa CL232 assessed as meropenem MIC at 8 ug/ml by broth microdilution method; format: functional; settings: dose 8 µg/ml
[32] = test system: Klebsiella pneumoniae; experiment: Synergistic antibacterial activity against Klebsiella pneumoniae CAV 1636 producing OXA-181 assessed as cefepime MIC at 8 ug/ml by broth microdilution method; format: functional; settings: dose 8 µg/ml
[33] = test system: Klebsiella pneumoniae; experiment: Synergistic antibacterial activity against Klebsiella pneumoniae 901/1860 producing KPC-3 assessed as meropenem MIC at 8 ug/ml by broth microdilution method; format: functional; settings: dose 8 µg/ml
[34] = test system: Klebsiella pneumoniae; experiment: Synergistic antibacterial activity against Klebsiella pneumoniae 1108/1989 producing KPC-3 assessed as cefepime MIC at 8 ug/ml by broth microdilution method; format: functional; settings: dose 8 µg/ml; outline: as §1
[35] = test system: Klebsiella pneumoniae; experiment: Synergistic antibacterial activity against Klebsiella pneumoniae CAV 1543 producing OXA-48 assessed as meropenem MIC at 8 ug/ml by broth microdilution method; format: functional; settings: dose 8 µg/ml
[36] = test system: Klebsiella pneumoniae; experiment: Synergistic antibacterial activity against Klebsiella pneumoniae 761/1723 producing KPC-3 assessed as meropenem MIC at 8 ug/ml by broth microdilution method; format: functional; settings: dose 8 µg/ml
[37] = test system: Acinetobacter baumannii; experiment: Synergistic antibacterial activity against Acinetobacter baumannii PR363 producing OXA-23 assessed as meropenem MIC at 8 ug/ml by broth microdilution method; format: functional; settings: dose 8 µg/ml
[38] = test system: Klebsiella pneumoniae; experiment: Synergistic antibacterial activity against Klebsiella pneumoniae 1398/2291 producing KPC-3 assessed as meropenem MIC at 8 ug/ml by broth microdilution method; format: functional; settings: dose 8 µg/ml; outline: as §1
[39] = test system: Pseudomonas aeruginosa; experiment: Synergistic antibacterial activity against Pseudomonas aeruginosa 839 assessed as cefepime MIC at 8 ug/ml by broth microdilution method; format: functional; settings: dose 8 µg/ml
[40] = test system: Acinetobacter baumannii; experiment: Synergistic antibacterial activity against ADC deleted Acinetobacter baumannii transfected with pWH1266 OXA-23 assessed as meropenem MIC at 8 ug/ml by broth microdilution method; format: functional; settings: dose 8 µg/ml
Outline: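 Broth microdilution per CLSI guidelines in frozen panels. Test compound held at fixed 8 mg/L while the partner β-lactam concentration was increased. Run in triplicate; modal MIC reported.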

Compound	K [1]	MIC [2] [µg/mL]	T1/2 [3] [min]	MIC [4] [µg/mL]	MIC [5] [µg/mL]	MIC [6] [µg/mL]	MIC [7] [µg/mL]	MIC [8] [µg/mL]	MIC [9] [µg/mL]	MIC [10] [µg/mL]	MIC [11] [µg/mL]	MIC [12] [µg/mL]	MIC [13] [µg/mL]	MIC [14] [µg/mL]	MIC [15] [µg/mL]	MIC [16] [µg/mL]	MIC [17] [µg/mL]	MIC [18] [µg/mL]	MIC [19] [µg/mL]	MIC [21] [µg/mL]	other results
O.O=C(NC1CCNCC1)[C@@H]1CC[C@@H]2CN1C(=O)N2OS(=O)(=O)O [RELEBACTAM]	7.8 10^3/M/s	8	46	> 16	4	1	2	16	≤ 0.12	> 16	≤ 0.12	≤ 0.12	≤ 0.12	16	≤ 0.12	≤ 0.12	≤ 0.12	> 16	0.25	0.25	MIC [20]: 16 µg/mL
NC(=O)[C@@H]1CC[C@@H]2CN1C(=O)N2OS(=O)(=O)[O-].[Na+] [AVIBACTAM SODIUM]	3.9 10^3/M/s	16	82	> 16	1	≤ 0.12	≤ 0.12	16	≤ 0.12	> 16	≤ 0.12	≤ 0.12	≤ 0.12	16	≤ 0.12	≤ 0.12	≤ 0.12	> 16	0.5	≤ 0.12	MIC [20]: 1 µg/mL
O=C(NNC(=O)[C@@H]1CC[C@@H]2CN1C(=O)N2OS(=O)(=O)O)[C@@H]1CCCNC1 [ZIDEBACTAM]	3.5 10^4/M/s	16	29	> 16	≤ 0.12	≤ 0.12	≤ 0.12	–	≤ 0.12	–	≤ 0.12	≤ 0.12	≤ 0.12	8	≤ 0.12	≤ 0.12	≤ 0.12	–	0.25	≤ 0.12	MIC [22]: ≤ 0.12 µg/mL; MIC [23]: 16 µg/mL; MIC [24]: ≤ 0.12 µg/mL; MIC [25]: ≤ 0.12 µg/mL; MIC [26]: ≤ 0.12 µg/mL; MIC [27]: 16 µg/mL; MIC [28]: ≤ 0.12 µg/mL; MIC [29]: 16 µg/mL; MIC [30]: ≤ 0.12 µg/mL; MIC [31]: > 16 µg/mL; MIC [32]: ≤ 0.12 µg/mL; MIC [33]: ≤ 0.12 µg/mL; MIC [34]: ≤ 0.12 µg/mL; MIC [35]: ≤ 0.12 µg/mL; MIC [36]: ≤ 0.12 µg/mL; MIC [37]: > 16 µg/mL; MIC [38]: ≤ 0.12 µg/mL; MIC [39]: 0.5 µg/mL; MIC [40]: > 16 µg/mL
O=C(NNC(=O)[C@@H]1CC[C@@H]2CN1C(=O)N2OS(=O)(=O)O)[C@@H]1CCNC1	3.2 10^4/M/s	–	33	–	≤ 0.12	≤ 0.12	≤ 0.12	–	≤ 0.12	> 16	≤ 0.12	≤ 0.12	≤ 0.12	8	≤ 0.12	≤ 0.12	≤ 0.12	–	0.5	≤ 0.12	MIC [22]: ≤ 0.12 µg/mL; MIC [23]: ≤ 0.12 µg/mL; MIC [24]: ≤ 0.12 µg/mL; MIC [25]: ≤ 0.12 µg/mL; MIC [26]: ≤ 0.12 µg/mL; MIC [27]: 16 µg/mL; MIC [28]: ≤ 0.12 µg/mL; MIC [29]: 16 µg/mL; MIC [30]: ≤ 0.12 µg/mL; MIC [31]: 16 µg/mL; MIC [32]: ≤ 0.12 µg/mL; MIC [33]: ≤ 0.12 µg/mL; MIC [34]: ≤ 0.12 µg/mL; MIC [35]: ≤ 0.12 µg/mL; MIC [36]: ≤ 0.12 µg/mL; MIC [37]: > 16 µg/mL; MIC [38]: ≤ 0.12 µg/mL; MIC [39]: ≤ 0.12 µg/mL; MIC [40]: > 16 µg/mL
N#C[C@@H]1CC[C@@H]2CN1C(=O)N2OS(=O)(=O)[O-].[Na+]	1.9 10^4/M/s	16	26	16	1	0.5	≤ 0.12	16	≤ 0.12	> 16	≤ 0.12	≤ 0.12	≤ 0.12	8	≤ 0.12	≤ 0.12	≤ 0.12	> 16	0.5	≤ 0.12	MIC [22]: ≤ 0.12 µg/mL; MIC [23]: > 16 µg/mL; MIC [24]: ≤ 0.12 µg/mL; MIC [25]: ≤ 0.12 µg/mL; MIC [26]: ≤ 0.12 µg/mL; MIC [27]: > 16 µg/mL; MIC [28]: 1 µg/mL; MIC [29]: 2 µg/mL; MIC [30]: ≤ 0.12 µg/mL; MIC [31]: > 16 µg/mL; MIC [32]: 0.5 µg/mL; MIC [33]: ≤ 0.12 µg/mL; MIC [34]: ≤ 0.12 µg/mL; MIC [35]: ≤ 0.12 µg/mL; MIC [36]: ≤ 0.12 µg/mL; MIC [37]: 2 µg/mL; MIC [20]: 0.25 µg/mL; MIC [38]: ≤ 0.12 µg/mL; MIC [39]: 8 µg/mL; MIC [40]: 4 µg/mL
